Assay results reported in ChEMBL document CHEMBL3351346, “Design, synthesis, structure-function relationship, bioconversion, and pharmacokinetic evaluation of ertapenem prodrugs” (J Med Chem, 2014).

Key:
Canis familiaris [1] = experiment: AUC (0 to 8 hrs) in fasted Beagle dog assessed as ertapenem level at 10 mg/kg dosed through intraduodenal route by LC-MS/MS method; type: ADME, organism-based, Canis lupus familiaris, Plasma; set-up: time < 8 hr, dose 10 mg/kg, route intraduodenal; details: in vivo, other
Method in brief: (§1)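 Prodrugs were given intraduodenally to bypass stomach acid. Plasma was sampled at intervals over 8 h, and parent prodrug, the two monoester metabolites and ertapenem were quantified by LC-MS/MS. The lower limit of quantitation was 5 nM. AUC(0–8) was used, and it differed from AUC(0–∞) by ±20%. Vehicles were 30% Captisol or 0.5% methylcellulose, as solution or suspension depending on compound.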

[2] = Stability in pH 2.0 simulated gastric fluid assessed as compound degradation to beta-lactam ring open products at 1 uM after 60 mins by LC-MS/MS method; type: ADME; details: read-out: Drug degradation
Method in brief: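 Incubation was in simulated gastric fluid (SGF, pH 2.0) for 60 min, with loss to the β-lactam ring-opened product measured by LC-MS/MS.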

[3] = Stability in human plasma assessed as compound remaining at 50 uM at 37 degC after 60 mins by LC-MS/MS method; type: ADME, cell-free; details: read-out: Stability
Method in brief: (§2)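 Prodrugs were incubated in rat or human plasma for 60 min. Disappearance of prodrug and concomitant appearance of ertapenem were followed by LC-MS/MS, and in selected cases monoesters from partial hydrolysis were also monitored. Ertapenem itself was incubated the same way as a control.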

Canis familiaris [4] = experiment: AUC (0 to 8 hrs) in fasted Beagle dog assessed as 8-OH, C-3 ester level at 10 mg/kg dosed through intraduodenal route by LC-MS/MS method; type: ADME, organism-based, Canis lupus familiaris, Plasma; set-up: time < 8 hr, dose 10 mg/kg, route intraduodenal; details: in vivo, other; method in brief: as §1
[5] = Stability in rat plasma assessed as compound remaining at 50 uM at 37 degC after 60 mins by LC-MS/MS method; type: ADME, cell-free; details: read-out: Stability; method in brief: as §2
[6] = Stability in pH 7.4 phosphate buffer assessed as compound remaining at 50 uM after 3 hrs by LC-MS/MS method; type: physicochemical; details: read-out: Stability
Canis familiaris [7] = experiment: (§3) AUC (0 to 8 hrs) in fasted Beagle dog at 10 mg/kg dosed through intraduodenal route by LC-MS/MS method; type: ADME, organism-based, Canis lupus familiaris, Plasma; set-up: time < 8 hr, dose 10 mg/kg, route intraduodenal; details: in vivo, other, 8 h; method in brief: as §1
Canis familiaris [8] = experiment: Oral bioavailability in fasted Beagle dog assessed as assessed as ertapenem and monoetser metabolites level at 10 mg/kg dosed through intraduodenal route by LC-MS/MS method; type: ADME, organism-based, Canis lupus familiaris; details: in vivo
Method in brief: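 Total absorption followed intraduodenal dosing with LC-MS/MS of plasma over 8 h. It was calculated as the combined dose-normalized AUC of circulating parent prodrug, ertapenem and two monoesters, divided by dose-normalized AUC of ertapenem given iv. Vehicle was 30% Captisol or 0.5% methylcellulose.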

[9] = Stability in pH 6.5 simulated gastrointestinal fluid assessed as compound remaining at 50 uM after 3 hrs by LC-MS/MS method; type: ADME; details: read-out: Stability
Method in brief: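 Compounds at 50 μM were incubated in fasted-state simulated intestinal fluid (FaSSIF, pH 6.5) for over 3 h. Percent remaining was determined by LC-MS/MS.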

Canis familiaris [10] = experiment: AUC (0 to 8 hrs) in fasted Beagle dog assessed as 8-OH, benzoate ester level at 10 mg/kg dosed through intraduodenal route by LC-MS/MS method; type: ADME, organism-based, Canis lupus familiaris, Plasma; set-up: time < 8 hr, dose 10 mg/kg, route intraduodenal; details: in vivo, other; method in brief: as §1
Canis familiaris [11] = experiment: Oral bioavailability in fasted Beagle dog assessed as ertapenem level at 10 mg/kg dosed through intraduodenal route by LC-MS/MS method; type: ADME, organism-based, Canis lupus familiaris; details: in vivo
Method in brief: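 After intraduodenal dosing, plasma over 8 h was analysed by LC-MS/MS. Bioavailability was calculated as dose-normalized AUC of ertapenem formed from the prodrug divided by dose-normalized AUC of ertapenem dosed iv. Vehicle was 30% Captisol or 0.5% methylcellulose.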

[12] = as §3; type: ADME, organism-based, Canis lupus familiaris, Plasma; set-up: time < 8 hr, dose 10 mg/kg, route intraduodenal; details: Beagle, plasma; method in brief: as §1

Structure (SMILES): CCOC(=O)C1=C(S[C@@H]2CN[C@H](C(=O)Nc3cccc(C(=O)OCC)c3)C2)[C@H](C)[C@@H]2[C@@H]([C@@H](C)OC(=O)CC)C(=O)N12
- AUC (Canis familiaris [1]): 9.1 µM·h
- degraded at 1 h, 1 µM [2]: > 25%
- remaining at 1 h, 50 µM [3]: 22%
- AUC (Canis familiaris [4]): 1.3 µM·h
- remaining at 1 h, 50 µM [5]: 0%
- remaining at 3 h, 50 µM [6]: > 95%
- AUC (Canis familiaris [7]; BLD = below limit of detection): BLD
- F (Canis familiaris [8]): 20.2%
- remaining at 3 h, 50 µM [9]: > 95%
- AUC (Canis familiaris [10]): 1.6 µM·h
- F (Canis familiaris [11]): 12.6%

Structure (SMILES): CCOC(=O)C1=C(S[C@H]2C[C@@H](C(=O)Nc3cccc(C(=O)OCC)c3)N(C(=O)OCc3oc(=O)oc3C)C2)[C@H](C)[C@@H]2[C@@H]([C@@H](C)O)C(=O)N12
- AUC (Canis familiaris [1]): 3.4 µM·h
- degraded at 1 h, 1 µM [2]: > 25%
- remaining at 1 h, 50 µM [3]: 9%
- AUC (Canis familiaris [4]): 0.7 µM·h
- remaining at 1 h, 50 µM [5]: 0%
- remaining at 3 h, 50 µM [6]: > 95%
- AUC (Canis familiaris [7]; BLD = below limit of detection): BLD
- F (Canis familiaris [8]): 14.4%
- remaining at 3 h, 50 µM [9]: > 95%
- AUC (Canis familiaris [10]): 3.1 µM·h
- F (Canis familiaris [11]): 6.4%

Structure (SMILES): COC(=O)C1=C(S[C@@H]2CN[C@H](C(=O)Nc3cccc(C(=O)OC)c3)C2)[C@H](C)[C@@H]2[C@@H]([C@@H](C)O)C(=O)N12
- AUC (Canis familiaris [1]): 12 µM·h
- degraded at 1 h, 1 µM [2]: > 25%
- remaining at 1 h, 50 µM [3]: 0%
- AUC (Canis familiaris [4]): 3.9 µM·h
- remaining at 1 h, 50 µM [5]: 0%
- remaining at 3 h, 50 µM [6]: > 95%
- AUC(0-t) at 8 h [12]: 0.8 µM·h
- F (Canis familiaris [8]): 24.2%
- remaining at 3 h, 50 µM [9]: > 95%
- AUC (Canis familiaris [10]): 3.6 µM·h
- F (Canis familiaris [11]): 14.3%

Structure (SMILES): C[C@@H](O)[C@H]1C(=O)N2C3=C(S[C@@H]4CN[C@@H](C4)C(=O)Nc4cccc(c4)C(=O)OCCCOC3=O)[C@H](C)[C@H]12
- AUC (Canis familiaris [1]): 0.4 µM·h
- degraded at 1 h, 1 µM [2]: > 25%
- remaining at 1 h, 50 µM [3]: 34%
- remaining at 3 h, 50 µM [6]: > 95%
- AUC (Canis familiaris [7]): 0.1 µM·h
- F (Canis familiaris [8]): 0.7%
- remaining at 3 h, 50 µM [9]: > 95%
- F (Canis familiaris [11]): 0.5%

Structure (SMILES): CCOC(=O)C1=C(S[C@@H]2CN[C@H](C(=O)Nc3cccc(C(=O)OCC)c3)C2)[C@H](C)[C@@H]2[C@@H]([C@@H](C)OC(C)=O)C(=O)N12
- AUC (Canis familiaris [1]): 11.3 µM·h
- degraded at 1 h, 1 µM [2]: > 25%
- remaining at 1 h, 50 µM [3]: 37%
- AUC (Canis familiaris [4]): 1.8 µM·h
- remaining at 1 h, 50 µM [5]: 0%
- remaining at 3 h, 50 µM [6]: > 95%
- AUC(0-t) at 8 h [12]: < 0.1 µM·h
- F (Canis familiaris [8]): 23.3%
- remaining at 3 h, 50 µM [9]: > 95%
- AUC (Canis familiaris [10]): 2.2 µM·h
- F (Canis familiaris [11]): 15.4%

Structure (SMILES): CCCCOC(=O)C1=C(S[C@@H]2CN[C@H](C(=O)Nc3cccc(C(=O)OCCCC)c3)C2)[C@H](C)[C@@H]2[C@@H]([C@@H](C)O)C(=O)N12
- AUC (Canis familiaris [1]): 9.4 µM·h
- degraded at 1 h, 1 µM [2]: > 25%
- remaining at 1 h, 50 µM [3]: 1%
- remaining at 1 h, 50 µM [5]: 2%
- remaining at 3 h, 50 µM [6]: > 95%
- AUC(0-t) at 8 h [12]: 2.8 µM·h
- F (Canis familiaris [8]): 16.9%
- remaining at 3 h, 50 µM [9]: > 95%
- F (Canis familiaris [11]): 13.1%

Structure (SMILES): CC(=O)O[C@H](C)[C@H]1C(=O)N2C3=C(S[C@@H]4CN[C@@H](C4)C(=O)Nc4cccc(c4)C(=O)OCOCOC3=O)[C@H](C)[C@H]12
- AUC (Canis familiaris [1]): 10.1 µM·h
- degraded at 1 h, 1 µM [2]: > 25%
- remaining at 1 h, 50 µM [3]: 30%
- remaining at 1 h, 50 µM [5]: 0%
- remaining at 3 h, 50 µM [6]: > 95%
- AUC(0-t) at 8 h [12]: 0.1 µM·h
- F (Canis familiaris [8]): 16%
- remaining at 3 h, 50 µM [9]: > 95%
- F (Canis familiaris [11]): 13.4%

Structure (SMILES): CCCOC(=O)C1=C(S[C@@H]2CN[C@H](C(=O)Nc3cccc(C(=O)OCCC)c3)C2)[C@H](C)[C@@H]2[C@@H]([C@@H](C)O)C(=O)N12
- AUC (Canis familiaris [1]): 7.3 µM·h
- degraded at 1 h, 1 µM [2]: > 25%
- remaining at 1 h, 50 µM [3]: 7%
- remaining at 1 h, 50 µM [5]: 0%
- remaining at 3 h, 50 µM [6]: > 95%
- AUC(0-t) at 8 h [12]: 1 µM·h
- F (Canis familiaris [8]): 11%
- remaining at 3 h, 50 µM [9]: > 95%
- F (Canis familiaris [11]): 9.8%
